Values belong to the compound of their own block, whether it stands above or below them. Active and inactive are the calls of the source. No cut-off for these calls is given here.
Columns and labels:
[1] = target: T1, Nuclear factor erythroid 2-related factor 2 (Rattus norvegicus) (UniProt O54968); test: Induction of NRF2 activation in rat H42E cells expressing ARE8L assessed as reporter transgene activity after 24 hrs by luminescence assay; assay type: cell-based
T1 sequence (whole entry): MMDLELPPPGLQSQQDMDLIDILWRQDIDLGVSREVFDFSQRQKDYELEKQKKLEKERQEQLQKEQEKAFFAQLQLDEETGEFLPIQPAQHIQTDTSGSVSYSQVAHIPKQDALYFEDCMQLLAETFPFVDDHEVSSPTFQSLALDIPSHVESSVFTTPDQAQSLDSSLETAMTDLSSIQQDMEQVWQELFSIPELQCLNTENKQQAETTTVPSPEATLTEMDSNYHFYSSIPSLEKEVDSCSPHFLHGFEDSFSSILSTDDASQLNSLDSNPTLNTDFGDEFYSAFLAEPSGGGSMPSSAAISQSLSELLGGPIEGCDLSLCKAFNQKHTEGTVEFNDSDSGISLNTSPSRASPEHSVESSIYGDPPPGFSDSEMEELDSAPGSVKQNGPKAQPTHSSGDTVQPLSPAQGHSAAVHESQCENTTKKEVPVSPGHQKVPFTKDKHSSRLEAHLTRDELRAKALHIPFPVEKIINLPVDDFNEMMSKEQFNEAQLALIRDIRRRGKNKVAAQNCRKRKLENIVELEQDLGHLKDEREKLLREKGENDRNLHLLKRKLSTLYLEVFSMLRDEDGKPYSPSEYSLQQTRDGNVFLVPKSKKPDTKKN
Method in brief: (§1)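 Reporter cells (H4IIE-ARE8L) exposed 24 h to compounds at 0.5% DMSO. Cells washed in PBS, then given 150 µg/mL D-luciferin in PBS for 5 min before reading luminescence. Signal normalised to vehicle-treated cells. The concentration giving a 2-fold rise in reporter activity (CD) was taken from the concentration-response data. Mean ± S.D., n=4.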

[2] = Thiol reactivity using beta-mercaptoethanol assessed as chemical shifts at 25 degC by NMR spectroscopy
[3] = Thiol reactivity using beta-mercaptoethanol assessed as chemical shifts in presence of triethylamine at 25 degC by NMR spectroscopy
[4] = target: Kelch-like ECH-associated protein 1 (Mus musculus) (UniProt Q9Z2X8); test: Binding affinity to recombinant mouse poly His-tagged Keap1 expressed in Escherichia coli assessed as chemical modification of Cys-257 residue incubated up to 24 hrs by LC-MS/MS analysis
Method in brief: (§2)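 Recombinant His-tagged protein (human GSTP1 or mouse Keap1) purified by nickel affinity and incubated on-bead with the stated molar excess of compound for up to 24 h, pH 8.4, 37 °C. Free cysteines capped with 55 mM iodoacetamide for 15 min, trypsin digest overnight at 37 °C, LC-MS/MS detection of adduct mass shifts on peptide y/b ions.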

[5] = Cytotoxicity against rat H42E cells expressing ARE8L assessed as cellular ATP level after 24 hrs by Celltiter-Glo luminescent cell viability assay; assay type: cell-based
Method in brief: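 H4IIE-ARE8L rat hepatoma cells grown in DMEM with 10% FBS, glutamine, HEPES and non-essential amino acids, and exposed 24 h to compounds at 0.5% DMSO. Cellular ATP measured by CellTiter-Glo luminescence and expressed relative to vehicle. Mean ± S.D., n=4.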

[6] = target: Kelch-like ECH-associated protein 1 (Mus musculus) (UniProt Q9Z2X8); test: Binding affinity to recombinant mouse poly His-tagged Keap1 expressed in Escherichia coli assessed as chemical modification of Cys-288 residue incubated up to 24 hrs by LC-MS/MS analysis; method in brief: as §2
[7] = target: Kelch-like ECH-associated protein 1 (Mus musculus) (UniProt Q9Z2X8); test: Binding affinity to recombinant mouse poly His-tagged Keap1 expressed in Escherichia coli assessed as chemical modification of Cys-434 residue incubated up to 24 hrs by LC-MS/MS analysis; method in brief: as §2
[8] = target: Kelch-like ECH-associated protein 1 (Mus musculus) (UniProt Q9Z2X8); test: Binding affinity to recombinant mouse poly His-tagged Keap1 expressed in Escherichia coli assessed as chemical modification of Cys-613 residue incubated up to 24 hrs by LC-MS/MS analysis; method in brief: as §2
[9] = target: Kelch-like ECH-associated protein 1 (Mus musculus) (UniProt Q9Z2X8); test: Binding affinity to mouse V5-tagged Keap1 expressed in HEK293T cells assessed as chemical modification of Cys-257 residue at 100 uM incubated for by LC-MS/MS analysis; assay type: cell-based; details: HEK-293T
Method in brief: (§3)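 Mouse Keap1-V5 expressed ectopically in HEK293T cells; cells exposed to 100 µM compound for 1 h. Keap1-V5 immunopurified from lysates, free cysteines capped with iodoacetamide, trypsin-digested overnight at 37 °C, then LC-MS/MS. Modification frequency per cysteine from n=4 independent experiments.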

[10] = target: Kelch-like ECH-associated protein 1 (Mus musculus) (UniProt Q9Z2X8); test: Binding affinity to mouse V5-tagged Keap1 expressed in HEK293T cells assessed as chemical modification of Cys-288 residue at 100 uM incubated for by LC-MS/MS analysis; assay type: cell-based; details: HEK-293T; method in brief: as §3
[11] = target: Kelch-like ECH-associated protein 1 (Mus musculus) (UniProt Q9Z2X8); test: Binding affinity to mouse V5-tagged Keap1 expressed in HEK293T cells assessed as chemical modification of Cys-489 residue at 100 uM incubated for by LC-MS/MS analysis; assay type: cell-based; details: HEK-293T; method in brief: as §3
[12] = target: Kelch-like ECH-associated protein 1 (Mus musculus) (UniProt Q9Z2X8); test: Binding affinity to mouse V5-tagged Keap1 expressed in HEK293T cells assessed as chemical modification of Cys-273 residue at 100 uM incubated for by LC-MS/MS analysis; assay type: cell-based; details: HEK-293T; method in brief: as §3
[13] = target: Kelch-like ECH-associated protein 1 (Mus musculus) (UniProt Q9Z2X8); test: Binding affinity to mouse V5-tagged Keap1 expressed in HEK293T cells assessed as chemical modification of Cys-434 residue at 100 uM incubated for by LC-MS/MS analysis; assay type: cell-based; details: HEK-293T; method in brief: as §3
[14] = target: Glutathione S-transferase P (Homo sapiens) (UniProt P09211); test: Binding affinity to recombinant human poly His-tagged GSTP1 expressed in Escherichia coli assessed as chemical modification at Cys-47 at 100:1 compound:protein molar ratio after 24 hrs by LC-MS/MS analysis; method in brief: as §2
[15] = target: Glutathione S-transferase P (Homo sapiens) (UniProt P09211); test: Binding affinity to recombinant human poly His-tagged GSTP1 expressed in Escherichia coli assessed as chemical modification of Cys-47 residue at 1:1 compound:protein molar ratio after 24 hrs by LC-MS/MS analysis in presence of methyl 2-cyano-3,12-dioxooleana-1,9(11)-dien-28-oate
Method in brief: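 Competition format. His-tagged human GSTP1 was held on-bead at pH 8.4, 37 °C and pre-incubated 1 h with molar excesses of the competitor. The probe was then added at 1:1 molar ratio for another 24 h, with the competitor kept in the buffer. Cysteines capped with iodoacetamide, followed by tryptic digestion and LC-MS/MS of Cys-47 modification.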

[16] = Thiol reactivity using N-acetyl cysteine assessed as chemical shifts at 25 degC by NMR spectroscopy
[17] = target: Kelch-like ECH-associated protein 1 (Mus musculus) (UniProt Q9Z2X8); test: Binding affinity to recombinant mouse poly His-tagged Keap1 expressed in Escherichia coli assessed as chemical modification of Cys-273 residue incubated up to 24 hrs by LC-MS/MS analysis; method in brief: as §2
[18] = target: Kelch-like ECH-associated protein 1 (Mus musculus) (UniProt Q9Z2X8); test: Binding affinity to recombinant mouse poly His-tagged Keap1 expressed in Escherichia coli assessed as chemical modification of Cys-489 residue incubated up to 24 hrs by LC-MS/MS analysis; method in brief: as §2
[19] = target: T1, Nuclear factor erythroid 2-related factor 2 (Rattus norvegicus); test: Induction of NRF2 activation in rat H42E cells expressing ARE8L assessed as increase in reporter transgene activity after 24 hrs by luminescence assay; assay type: cell-based; method in brief: as §1
[20] = target: T1, Nuclear factor erythroid 2-related factor 2 (Rattus norvegicus); test: Stabilization of NRF2 in rat H42E cells expressing ARE8L at 0.01 to 30 nM after 1 hr by Western blot analysis; assay type: cell-based
Method in brief: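 H4IIE-ARE8L cells exposed 1 h to the compound. Nrf2 protein accumulation detected by immunoblot. DMSO (0.5%) served as negative control and MG132 (10 μM) as positive control. Representative of n=3 independent experiments.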

[21] = target: Glutathione S-transferase P (Homo sapiens) (UniProt P09211); test: Binding affinity to recombinant human poly His-tagged GSTP1 expressed in Escherichia coli assessed as chemical modification at Cys-47 at 10:1 compound:protein molar ratio after 1 hr by LC-MS/MS analysis; method in brief: as §2

Sequence of Glutathione S-transferase P (Homo sapiens) (P09211 2-210 limits assumed): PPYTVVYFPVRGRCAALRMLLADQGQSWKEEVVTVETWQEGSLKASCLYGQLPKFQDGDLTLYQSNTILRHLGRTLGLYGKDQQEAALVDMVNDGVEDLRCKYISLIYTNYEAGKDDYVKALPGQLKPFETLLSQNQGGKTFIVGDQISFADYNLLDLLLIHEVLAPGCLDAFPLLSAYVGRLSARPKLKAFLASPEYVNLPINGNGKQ
Sequence of Kelch-like ECH-associated protein 1 (Mus musculus) (Q9Z2X8 whole entry): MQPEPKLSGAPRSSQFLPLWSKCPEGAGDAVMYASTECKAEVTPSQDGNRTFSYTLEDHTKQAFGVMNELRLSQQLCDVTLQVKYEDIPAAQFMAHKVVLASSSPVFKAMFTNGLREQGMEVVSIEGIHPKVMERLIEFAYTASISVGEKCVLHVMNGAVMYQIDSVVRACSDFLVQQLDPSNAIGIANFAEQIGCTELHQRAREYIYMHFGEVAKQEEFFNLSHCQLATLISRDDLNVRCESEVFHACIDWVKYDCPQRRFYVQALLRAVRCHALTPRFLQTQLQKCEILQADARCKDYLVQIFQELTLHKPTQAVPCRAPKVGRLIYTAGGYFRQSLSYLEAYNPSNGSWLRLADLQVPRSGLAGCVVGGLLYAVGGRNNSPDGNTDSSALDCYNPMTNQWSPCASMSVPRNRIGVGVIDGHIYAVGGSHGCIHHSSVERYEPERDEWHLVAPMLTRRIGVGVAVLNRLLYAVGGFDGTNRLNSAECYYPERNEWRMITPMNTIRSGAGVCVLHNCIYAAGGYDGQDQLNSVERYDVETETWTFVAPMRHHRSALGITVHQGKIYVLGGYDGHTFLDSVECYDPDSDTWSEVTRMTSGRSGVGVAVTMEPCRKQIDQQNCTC

Compound: COC(=O)[C@]12CCC(C)(C)C[C@H]1[C@H]1C(=O)C=C3[C@@]4(C)CC[C@H](OC(C)=O)C(C)(C)[C@@H]4CC[C@@]3(C)[C@]1(C)CC2
CD [1]: 17.6 µM

Compound: COC(=O)[C@]12CCC(C)(C)C[C@H]1[C@H]1C(=O)C=C3[C@@]4(C)C=CC(=O)C(C)(C)[C@@H]4CC[C@@]3(C)[C@]1(C)CC2
CD [1]: 0.9 µM | Activity [19]: Dose-dependent effect

Compound: COC(=O)[C@]12CCC(C)(C)C[C@H]1[C@H]1C(=O)C=C3[C@@]4(C)C=C(C#N)C(=O)C(C)(C)[C@@H]4CC[C@@]3(C)[C@]1(C)CC2 [BARDOXOLONE METHYL]
Activity [4]: inactive | Activity [20]: Active | CD [1]: 0.0005 µM | IC50 [5]: 1.4 µM | Activity [6]: inactive | Activity [7]: inactive | Activity [8]: inactive | Activity [21]: Active | Activity [2]: 5.85 ppm | Activity [16]: 5.81 ppm | Activity [17]: inactive | Activity [18]: inactive

More lines, main results first:

CD [1]: 0.009 µM
Compound: COC(=O)[C@]12CCC(C)(C)C[C@H]1[C@H]1C(=O)C=C3[C@@]4(C)CC(C#N)C(=O)C(C)(C)[C@@H]4CC[C@@]3(C)[C@]1(C)CC2 (some centres undefined)
Activity [2]: inactive | Activity [3]: inactive

CD [1]: 1.2 µM
Compound: COC(=O)[C@]12CCC(C)(C)C[C@H]1[C@H]1C(=O)C=C3[C@@]4(C)CCC(=O)C(C)(C)[C@@H]4CC[C@@]3(C)[C@]1(C)CC2

Activity [4]: Dose-dependent effect | CD [1]: 0.002 µM | Activity [6]: Dose-dependent effect | Activity [7]: Dose-dependent effect | Activity [8]: Dose-dependent effect | Activity [9]: Active | Activity [10]: Active | Activity [11]: Active | Activity [12]: Active | Activity [13]: Active | Activity [14]: Active | Activity [15]: inactive | Activity [17]: Dose-dependent effect | Activity [18]: Dose-dependent effect
Compound: COC(=O)[C@]12CCC(C)(C)C[C@H]1[C@H]1C(=O)C=C3[C@@]4(C)[C@H]5O[C@@]5(C#N)C(=O)C(C)(C)[C@@H]4CC[C@@]3(C)[C@]1(C)CC2
IC50 [5]: 4.3 µM | Activity [2]: inactive | Activity [16]: inactive | Activity [3]: 5.15 ppm

CD [1]: 15.4 µM | Activity [19]: Dose-dependent effect
Compound: COC(=O)[C@]12CCC(C)(C)C[C@H]1[C@H]1C(=O)C=C3[C@@]4(C)[C@H]5O[C@H]5C(=O)C(C)(C)[C@@H]4CC[C@@]3(C)[C@]1(C)CC2

Source: ChEMBL document CHEMBL3785089, “Design and Synthesis of Irreversible Analogues of Bardoxolone Methyl for the Identification of Pharmacologically Relevant Targets and Interaction Sites” (J Med Chem, 2016)
